According to ChEMBL document CHEMBL5523688, “Selective targeting of human TET1 by cyclic peptide inhibitors: Insights from biochemical profiling” (Bioorg Med Chem, 2024):

Assays:
[1] = molecular target: T1, Methylcytosine dioxygenase TET1 (Homo sapiens, UniProt Q8NFU7); assay: Inhibition of N-terminal 3xFlag-tagged recombinant human TET1 catalytic domain (E1418 to V2136 residues) expressed in baculovirus infected Sf9 cells using 5-methylcytosine as substrate preincubated for 10 mins followed by substrate and DNA-cofactor addition measured after 30 mins by Alphascreen assay; conditions: read-out: pIC50 (converted)
How it was run: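 TET1 catalytic domain (E1418–V2136, Sf9 baculovirus) at 2 nM was preincubated 10 min with inhibitor (1% DMSO) in HEPES 50 mM pH 7.3, 150 mM NaCl, 0.1% BSA, 0.01% Tween-20. Reaction was started with ascorbate 200 µM, Fe(II) 20 µM, 2OG 20 µM and 5mC ssDNA 10 nM, run 30 min, then EDTA-quenched. Anti-5hmC antibody with AlphaScreen beads, 45–60 min, luminescence read. Three independent replicates.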

[2] = molecular target: T2, Methylcytosine dioxygenase TET2 (Homo sapiens, UniProt Q6N021); assay: (§1) Inhibition of N-terminal His-tagged recombinant human TET2 catalytic domain LCIdel mutant (D1129 to G1936 residues with Y1481 to N1843 replaced by 3 x GGGGS linker) expressed in Escherichia coli BL21 (DE3) using 5-methylcytosine as substrate preincubated for 10 mins followed by substrate and DNA-cofactor addition measured after 10 mins by Alphascreen assay
[3] = molecular target: T2, Methylcytosine dioxygenase TET2; assay: as §1, with “after 12” for “after 10”, “by SPE-MS analysis” for “by Alphascreen assay”
[4] = molecular target: Methylcytosine dioxygenase TET3 (Homo sapiens, UniProt O43151); assay: Inhibition of recombinant human TET3 catalytic domain (E824 to I1795 residues) expressed in baculovirus infected Sf9 cells using 5-methylcytosine as substrate preincubated for 10 mins followed by substrate and DNA-cofactor addition measured after 10 mins by Alphascreen assay; conditions: read-out: pIC50 (converted)
[5] = molecular target: Methylcytosine dioxygenase TET1 (Mus musculus, UniProt Q3URK3); assay: Inhibition of recombinant mouse TET1 catalytic domain (E1367 to V2039 residues) expressed in baculovirus expression system using 5-methylcytosine as substrate preincubated for 10 mins followed by substrate and DNA-cofactor addition measured after 9 mins by Alphascreen assay
How it was run: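 Murine Tet1 catalytic domain (E1367–V2039, High Five baculovirus) at 2 nM was preincubated 10 min with inhibitor (1% DMSO) in HEPES 50 mM pH 7.3, NaCl 150 mM, BSA 0.1%, Tween-20 0.01%. Ascorbate 200 µM, Fe(II) 20 µM, 2OG 20 µM and 5mC ssDNA 10 nM were added; reaction ran 9 min, then EDTA-quenched. AlphaScreen anti-5hmC detection by luminescence.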

[6] = species on record: Homo sapiens; assay: Selectivity ratio of pIC50 for inhibition of N-terminal 3xFlag-tagged recombinant human TET1 catalytic domain (E1418 to V2136 residues) expressed in baculovirus infected Sf9 cells to pIC50 for inhibition of N-terminal His-tagged recombinant human TET2 catalytic domain LCIdel mutant (D1129 to G1936 residues with Y1481 to N1843 replaced by 3 x GGGGS linker) expressed in Escherichia coli BL21 (DE3)
[7] = test system: Methylcytosine dioxygenase TET2 (Homo sapiens), Q6N021 [UNDEFINED MUTATION]; conditions: time 20.0 min
[8] = Selectivity ratio of pIC50 for inhibition of N-terminal 3xFlag-tagged recombinant human TET1 catalytic domain (E1418 to V2136 residues) expressed in baculovirus infected Sf9 cells to pIC50 for inhibition of recombinant human TET3 catalytic domain (E824 to I1795 residues) expressed in baculovirus infected Sf9 cells
[9] = molecular target: T1, Methylcytosine dioxygenase TET1; assay: Inhibition of FLAG-tagged human TET1 catalytic domain (E1418 to V2136 residues) expressed in doxycycline induced human U2OS cells incubated for 24 hrs by immunofluorescence assay; format: cell-based
How it was run: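 U2OS cells stably carrying dox-inducible FLAG-tagged TET1 catalytic domain (E1418–V2136), 5,000/well, seeded 4 h at 37 °C in DMEM with Tet-approved 10% FBS, pen/strep and L-glutamine. Doxycycline 1 µg/mL induction plus compound dosing (1% DMSO final) for 24 h. After fixation, cells were co-stained with anti-5hmC and anti-FLAG antibodies plus DAPI, then imaged. Read-out was mean 5hmC fluorescence in FLAG-positive cells.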

T1 sequence (Q8NFU7 whole entry, the tested form may be a part): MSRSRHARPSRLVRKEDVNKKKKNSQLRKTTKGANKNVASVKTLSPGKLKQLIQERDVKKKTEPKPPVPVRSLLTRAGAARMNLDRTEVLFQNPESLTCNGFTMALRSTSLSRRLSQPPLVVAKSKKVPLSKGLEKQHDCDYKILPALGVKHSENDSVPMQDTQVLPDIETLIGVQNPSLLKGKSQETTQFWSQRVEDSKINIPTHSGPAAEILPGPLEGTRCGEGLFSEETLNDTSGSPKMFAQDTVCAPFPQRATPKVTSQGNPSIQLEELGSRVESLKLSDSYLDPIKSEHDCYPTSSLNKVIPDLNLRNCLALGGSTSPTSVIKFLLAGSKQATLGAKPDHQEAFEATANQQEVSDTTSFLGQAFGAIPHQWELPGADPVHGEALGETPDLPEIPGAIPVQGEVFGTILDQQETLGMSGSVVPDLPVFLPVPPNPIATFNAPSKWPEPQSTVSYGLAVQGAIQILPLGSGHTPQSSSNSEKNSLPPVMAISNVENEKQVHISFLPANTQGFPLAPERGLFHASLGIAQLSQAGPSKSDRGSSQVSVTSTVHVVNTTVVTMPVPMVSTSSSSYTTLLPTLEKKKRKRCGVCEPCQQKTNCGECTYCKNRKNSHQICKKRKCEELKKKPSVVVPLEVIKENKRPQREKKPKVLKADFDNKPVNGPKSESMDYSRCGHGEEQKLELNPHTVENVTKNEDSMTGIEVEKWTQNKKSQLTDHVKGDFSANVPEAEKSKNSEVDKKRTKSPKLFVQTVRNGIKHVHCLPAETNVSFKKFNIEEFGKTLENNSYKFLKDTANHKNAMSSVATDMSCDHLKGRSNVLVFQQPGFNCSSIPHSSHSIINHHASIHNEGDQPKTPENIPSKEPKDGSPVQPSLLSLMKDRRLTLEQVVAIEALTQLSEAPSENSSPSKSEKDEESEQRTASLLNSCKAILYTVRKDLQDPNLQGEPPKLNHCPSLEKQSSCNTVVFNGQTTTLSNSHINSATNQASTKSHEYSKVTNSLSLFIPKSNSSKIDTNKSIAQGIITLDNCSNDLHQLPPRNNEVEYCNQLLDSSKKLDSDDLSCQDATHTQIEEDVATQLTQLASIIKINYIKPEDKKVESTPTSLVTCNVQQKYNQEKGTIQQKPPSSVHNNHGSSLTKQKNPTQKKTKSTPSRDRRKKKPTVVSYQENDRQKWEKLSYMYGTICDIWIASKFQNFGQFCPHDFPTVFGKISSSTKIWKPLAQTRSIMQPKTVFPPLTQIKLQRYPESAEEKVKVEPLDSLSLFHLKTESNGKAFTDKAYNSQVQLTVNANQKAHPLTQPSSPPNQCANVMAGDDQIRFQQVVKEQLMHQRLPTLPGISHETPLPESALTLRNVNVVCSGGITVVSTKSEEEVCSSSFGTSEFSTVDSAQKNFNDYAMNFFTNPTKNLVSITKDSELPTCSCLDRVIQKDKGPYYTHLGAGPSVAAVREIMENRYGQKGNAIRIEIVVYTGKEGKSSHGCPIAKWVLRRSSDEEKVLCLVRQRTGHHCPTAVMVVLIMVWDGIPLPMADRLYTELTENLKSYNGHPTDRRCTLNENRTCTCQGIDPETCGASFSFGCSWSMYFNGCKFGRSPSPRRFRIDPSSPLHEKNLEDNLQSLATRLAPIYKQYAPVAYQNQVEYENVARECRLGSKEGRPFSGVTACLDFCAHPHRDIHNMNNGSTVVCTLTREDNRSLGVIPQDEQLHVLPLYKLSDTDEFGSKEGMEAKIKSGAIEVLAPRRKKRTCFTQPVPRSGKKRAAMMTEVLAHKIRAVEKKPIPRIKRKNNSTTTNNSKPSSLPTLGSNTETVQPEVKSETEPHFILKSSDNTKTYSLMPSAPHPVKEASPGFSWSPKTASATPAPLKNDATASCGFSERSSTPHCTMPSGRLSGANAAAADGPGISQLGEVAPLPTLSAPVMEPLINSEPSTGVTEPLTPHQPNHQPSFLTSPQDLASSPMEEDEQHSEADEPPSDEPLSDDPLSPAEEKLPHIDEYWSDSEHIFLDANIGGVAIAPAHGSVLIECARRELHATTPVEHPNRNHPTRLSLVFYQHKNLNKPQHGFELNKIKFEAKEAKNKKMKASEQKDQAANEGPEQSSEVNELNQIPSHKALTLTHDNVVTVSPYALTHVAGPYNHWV

| SMILES | IC50 [1] [µM] | pIC50 [2] | pIC50 [3] | IC50 [4] [µM] | IC50 [5] [µM] | Ratio pIC50 [6] | deltapIC50 [7] | Ratio pIC50 [8] | IC50 [9] [µM] |
| --- | --- | --- | --- | --- | --- | --- | --- | --- | --- |
| CC[C@H](C)[C@@H]1NC(=O)[C@H](CC(C)C)NC(=O)[C@H](Cc2c[nH]c3ccccc23)NC(=O)[C@H](Cc2c[nH]c3ccccc23)NC(=O)[C@H]([C@@H](C)O)NC(=O)[C@H](Cc2ccc(O)cc2)NC(=O)[C@H](CC(C)C)NC(=O)[C@H](C)NC(=O)[C@H](Cc2ccc(O)cc2)NC(=O)[C@H](CCC(=O)O)NC(=O)[C@H](CCCNC(=N)N)NC(=O)[C@@H](Cc2ccc(O)cc2)NC(=O)CSC[C@@H](C(N)=O)NC(=O)[C@H](CCC(N)=O)NC1=O | 0.204 | 4.38 | 5.6 | 49 | 45.7 | 12 | 1.22 | – | – |
| CC[C@H](C)[C@@H]1NC(=O)[C@H](CC(C)C)NC(=O)[C@@H](Cc2ccc(O)cc2)NC(=O)CSC[C@@H](C(=O)NCC(=O)N[C@@H](CO)C(=O)NCC(=O)N[C@@H](CO)C(=O)N[C@@H](CC(=O)O)C(=O)N[C@@H](Cc2ccc(O)cc2)C(=O)N[C@@H](CCCCN)C(=O)N[C@@H](CC(=O)O)C(=O)N[C@@H](CC(=O)O)C(=O)N[C@@H](CC(=O)O)C(=O)N[C@@H](CC(=O)O)C(=O)N[C@@H](CCCCN)C(N)=O)NC(=O)[C@H](CO)NC(=O)[C@H](Cc2c[nH]cn2)NC(=O)[C@H](CCC(=O)O)NC(=O)[C@H](Cc2c[nH]c3ccccc23)NC(=O)[C@H](Cc2c[nH]c3ccccc23)NC(=O)[C@H]([C@@H](C)O)NC(=O)[C@H](Cc2ccc(O)cc2)NC(=O)[C@H](Cc2ccc(O)cc2)NC(=O)[C@H](C)NC(=O)[C@H](Cc2ccc(O)cc2)NC1=O | 0.407 | 4.59 | – | 23.4 | – | – | – | 58 | – |
| O=C(O)c1ccc(O)c2ncccc12 | 0.562 | – | – | – | 0.427 | – | 0.07 | – | 22 |
